Among the data in BindingDB's records for doi:10.1016/s0960-894x(03)00042-8 (Merck Frosst Centre For Therapeutic Research, 2003) are Ki values, retold here.

The assay deals with Prostaglandin E2 receptor EP4 subtype (Homo sapiens, UniProt P35408). In words: Binding affinity towards EP4 receptor expressed in HEK293 ebna cells recombinantly expressing the corresponding human prostanoid cDNAs. Put shortly:
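Competition binding used membrane preparations, not intact cells, from HEK293ebna cells expressing each recombinant human prostanoid receptor cDNA.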

Prostaglandin E2 receptor EP4 subtype, sequence (P35408 whole entry): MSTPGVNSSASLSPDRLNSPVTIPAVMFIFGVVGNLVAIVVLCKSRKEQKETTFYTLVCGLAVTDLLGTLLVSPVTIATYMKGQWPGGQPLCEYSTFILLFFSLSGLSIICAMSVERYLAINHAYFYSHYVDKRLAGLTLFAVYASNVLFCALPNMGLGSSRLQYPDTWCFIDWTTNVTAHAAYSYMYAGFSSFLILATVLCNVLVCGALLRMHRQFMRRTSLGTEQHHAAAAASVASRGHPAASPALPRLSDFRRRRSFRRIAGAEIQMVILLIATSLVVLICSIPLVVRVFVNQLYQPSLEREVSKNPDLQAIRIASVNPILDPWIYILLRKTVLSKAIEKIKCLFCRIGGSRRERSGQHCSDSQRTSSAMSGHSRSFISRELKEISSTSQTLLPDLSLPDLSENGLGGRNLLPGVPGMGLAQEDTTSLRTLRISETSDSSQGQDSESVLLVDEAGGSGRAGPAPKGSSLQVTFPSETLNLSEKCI

In general, Ki refers to the dissociation constant of the complex between target and ligand, obtained from inhibition or displacement. For the compound `O=C1CC[C@H](/C=C/[C@H](O)Cc2ccccc2)N1CCCCCCc1nnn[nH]1`, the Ki was found to be 2.5 nM.
